An excerpt weighted towards active compounds, which were near 6.8% of everything screened.
HSF1 activator = increases HSF-1 driven luciferase reporter signal; NIH3T3-HGL HSF-1 luciferase reporter, MG132, 8 h; 100% = twice DMSO control signal; activation, % at 9 µM; actives 1.7% (n = 300,000);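 active = mean replicate activation of at least 50% with a set share of replicates each reaching 50%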;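 note: 0% = median of the neutral control wells and 100% = twice that signal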
HCV core dimer = HCV core protein dimerization inhibition; TR-FRET GST/Flag-core106 dimerization, 1536-well; inhibition, % at 5 µM; actives 0.33% (n = 300,000); AID 1899;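 active = inhibition above the mean of all tested compounds plus 3 SD, set per screening campaign, cut at about 45% in these data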
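assay system = GST-tagged and Flag-tagged HCV core protein residues 1-106 | controls = unlabelled core106 and no-GST-core106 wells | incubation = compound-protein-antibody incubation 4 h at 22.5 °C | probe or stimulus = Eu donor and XL665 acceptor anti-tag antibodies | read-out = % inhibition based on acceptor/donor emission ratio | signal = TR-FRET 671 and 617 nm emission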
AI-2 QS modul = modulators of Vibrio harveyi AI-2 quorum sensing system; Vibrio harveyi JMH597 AI-2 luminescence/OD600 ratio, 9 h; active compounds read low; strain lacks LuxN and CqsS sensors; 0 = neutral-control median; activity change, % at 7.5 µM; actives 0.4% (n = 300,000); AID 2094; in the data active = activity change below about -75%, passing the limit was not always enough;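 note: luminescence divided by OD600 gain over 9 h not by final OD600 alone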
HSF1 inhib = HSF1 inhibition; NIH3T3-HGL HSE-luciferase, MG132-induced, luminescence 8 h; active compounds read low; activity change, negative = inhibition, % at 7.5 µM (by protocol); actives 0.77% (n = 300,000);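 active = more than half of replicate wells show activity change below -50%, luminescence cut by over half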;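 note: luciferase reports HSF-1 transcriptional activity via heat shock element; 0% = median of DMSO wells and -100% = zero luminescence signal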
PHOSPHO1 inh = blocks human PHOSPHO1 phosphatase activity | Q8TCT1 | recombinant PHOSPHO1, absorbance phosphatase assay | inhibition, % at 13.3 µM | actives 1.1% (n = 290,000); in the data active = inhibition above about 60%
Target sequence (Q8TCT1 whole entry, looked up): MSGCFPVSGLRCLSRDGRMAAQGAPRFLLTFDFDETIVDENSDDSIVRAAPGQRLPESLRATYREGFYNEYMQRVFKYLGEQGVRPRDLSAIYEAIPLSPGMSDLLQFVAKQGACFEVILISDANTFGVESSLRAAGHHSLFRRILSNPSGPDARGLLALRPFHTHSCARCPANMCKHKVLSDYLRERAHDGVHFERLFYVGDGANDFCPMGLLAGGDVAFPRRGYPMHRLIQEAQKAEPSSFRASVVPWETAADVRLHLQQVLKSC
ALR inh = human ALR oxidase inhibition via reduced H2O2; P55789; AID 485317; purified ALR, DTT oxidation, H2O2 HRP-luminol luminescence; actives 3.8% (n = 290,000); inhibition, % (no concentration beside the values);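 active = mean replicate inhibition above about 79%, with every replicate also reaching it, limit read from the data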
Target sequence (P55789 whole entry, looked up): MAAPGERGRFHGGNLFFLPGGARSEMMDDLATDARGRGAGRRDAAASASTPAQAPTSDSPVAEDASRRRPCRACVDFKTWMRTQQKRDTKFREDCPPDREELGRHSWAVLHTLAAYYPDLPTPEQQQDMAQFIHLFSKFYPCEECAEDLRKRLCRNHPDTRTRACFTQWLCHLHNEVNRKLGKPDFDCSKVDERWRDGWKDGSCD
* hit, by the source's call; x = not tested or not shown.

SMILES	HSF1 activator	HCV core dimer	AI-2 QS modul	HSF1 inhib	PHOSPHO1 inh	ALR inh
COc1cc(/C=N/NC(=O)c2ccc(Cn3cc([N+](=O)[O-])cn3)o2)cc(Br)c1O	-3	-26	10	7	33	96*
Cc1cc2c(=O)oc(-c3ccc(F)cc3)nc2s1	-3	3	-8	13	1	6
CCOc1ccccc1NC(=O)Cn1c(=O)c2ccccc2n(CC)c1=O	9	1	27	3	-10	6
CCOC(=O)c1ccc(CC(=O)c2oc3cc(O)ccc3c2C)o1	3	-5	14	-7	27	90*
CS(=O)(=O)Nc1ccc(OCc2ccccc2)cc1	30	-4	-9	25	-16	1
N#Cc1cccc(C(c2nnnn2C2CCCC2)N2CCC(Cc3ccccc3)CC2)c1 (stereo not drawn)	16	9	11	1	4	-9
N#CC(=C=[N-])C1=C(C#N)C(c2ccccc2F)C([n+]2ccccc2)C(O)(C2CC2)N1 (stereo not drawn)	-3	52*	8	-6	8	-8
COc1ccc(SC[C@H](Cc2ccccc2)N2CC[C@@H](C(C)(C)C)CCC2=O)cc1	x	x	x	x	x	99*
COCc1n[nH]c(=S)n1-c1cccc2ccccc12	x	-4	x	x	74*	69
COc1ccc(/C=N/Nc2ccc([N+](=O)[O-])cc2)cc1Cn1cc([N+](=O)[O-])cn1	14	26	15	9	17	5
Cc1nc2c(C)cccc2cc1C(=O)N/N=C/c1cccc([N+](=O)[O-])c1	9	8	14	12	11	98*
O=C(CN1C(=O)C2C3CC(C(Br)C3Br)C2C1=O)Nc1ccc(C(=O)O)cc1 (stereo not drawn)	-19	-2	-3	-3	-1	-17
O=C(Nc1ccccc1)C(Cl)C(=O)c1ccccc1 (stereo not drawn)	3	0	-82*	-5	19	15
CC(=O)N1[C@H](Cc2ccccc2)C=C[C@]1(C)C(=O)NCCc1c[nH]c2ccccc12	-5	8	11	3	-14	99*
COC(=O)c1c(NC(=O)COC(=O)c2ccc(Cl)nc2)sc(C)c1C	2	1	8	-2	x	0
NC(=O)C1CCN(C(=O)c2ccc3nc(-c4ccccc4)c(-c4ccccc4)nc3c2)CC1	16	0	18	10	-20	-5
Oc1cccc(/C=N/N2CCCCC2)c1O	10	-2	11	-6	14	99*
CC(C)(C)c1ccc(C(=O)NNC(=O)CCC(=O)Nc2ccccc2)cc1	23	3	11	8	9	-5
CC(C)c1ccc(C2NC(=O)c3ccccc3O2)cc1 (stereo not drawn)	71*	-3	-15	35	-2	x
COC(=O)c1ccc(NC(=O)CSc2nc(=O)cc(N)n2-c2ccccc2)cc1	42	-8	2	2	-17	99*
O=c1c2c3c(sc2nc(NCCOCCO)n1Cc1ccco1)CCCCC3	-62	-1	15	-62*	33	13
O=C(CN1CCN(S(=O)(=O)N2CCOCC2)CC1)Nc1cc(Cl)cc(Cl)c1	-6	-2	23	-1	15	-2
CC1(c2ccc(Cl)cc2)NC(=S)N2C1NC(=S)N2c1ccccc1 (stereo not drawn)	-6	4	8	12	20	-16
CC1(c2ccc(Cl)cc2)NC(=O)N(CC(=O)NC2CCCCC2)C1=O (stereo not drawn)	x	x	x	x	x	-8
NC(=O)Cn1c(=O)n(Cc2ccco2)c(=O)c2c3c(sc21)CCCCC3	-9	30	22	-4	28	8
SMILES	HSF1 activator	HCV core dimer	AI-2 QS modul	HSF1 inhib	PHOSPHO1 inh	ALR inh
CC1CCC(NC(=O)CCS(=O)(=O)c2ccc3c(c2)CC(C)N3C(=O)C2CC2)CC1 (stereo not drawn)	3	-2	2	8	14	-10
Cc1c(NC(=O)Nc2cccc(C#N)c2)c(=O)n(-c2ccccc2)n1C	-10	-3	9	-7	14	0
CC(C)(C)Nc1nc(Cl)nc(Nc2ccccc2)n1	28	6	0	19	19	98*
CC[C@H](C)[C@H](NC(=O)c1ccccc1)C(=O)Nc1ccc(S(=O)(=O)Nc2cc(C)nc(C)n2)cc1	0	2	6	-1	25	2
Nc1oc2ccccc2c(=O)c1C=O	0	-9	8	-12	-11	-6
COCCOC(=O)c1c(C)nc(SCC(=O)Nc2ccc(OC)cc2)c(C#N)c1-c1ccco1	22	3	18	10	3	-9
COc1ccc(NC2CCCN(C(=O)c3cccc(N(C)C)c3)C2)cc1 (stereo not drawn)	26	x	25	4	31	x
COc1ccc(-c2csc3ncn(CC(=O)N4CCOCC4)c(=O)c23)cc1	15	-3	12	-1	48	-11
CCc1ccc(NC(=O)CSc2nc(=O)n(CCN(C)C)c3c2CCCC3)cc1	-21	-1	7	-4	x	99*
Cc1ccc(C(=O)NCCc2nnc3ccc(SCC(=O)Nc4ccccc4F)nn23)cc1	1	1	18	2	40	97*
CSc1cccc(NC(=S)NCCCN2CCN(c3ccc(F)cc3)CC2)c1	4	2	19	0	37	x
CN(C)c1ccc(NC(=O)c2cc3c(=O)n4ccccc4nc3n2C)cc1	3	-16	28	-4	x	82*
CCOc1ccc(C(=O)C2CCN(CC(=O)Nc3ccccc3N3CCOCC3)CC2)cc1	-4	3	7	14	-7	-6
CN(Cc1ccco1)C(=O)C(Cc1ccccc1)NS(=O)(=O)c1ccc2c(c1)CCC(=O)N2 (stereo not drawn)	4	-2	12	-2	5	78*
Cc1ccc(S(=O)(=O)NCC(=O)OC(C)C(=O)Nc2ncc(Cl)cc2Cl)cc1 (stereo not drawn)	35	-5	7	-6	34	-9
O=C(C1=NNCC1c1ccccc1)C1CO1 (stereo not drawn)	-2	x	24	1	-9	x
CCOc1ccccc1CNCCN1CCOCC1	58*	-2	10	14	-12	-7
O=C(O)c1ccc(COc2ccc(CO)cc2Cl)cc1	-21	3	26	-7	1	-1
CC1CN(C(=O)C(C)N2CCN(c3cccc(Cl)c3)CC2)CC(C)O1 (stereo not drawn)	-7	-5	3	-7	44	88*
COc1ccccc1CNC(=O)CSC1=NCCS1	10	0	-8	18	28	99*
O=C(CN(Cc1ccccc1)S(=O)(=O)c1ccccc1)N/N=C/c1ccc([N+](=O)[O-])cc1	6	12	26	5	8	0
COc1ccc(-c2cc(C(=O)N3CCOCC3)no2)cc1	10	-17	10	-4	31	-2
O=C(O)C1CSC(c2coc3ccccc3c2=O)N1 (stereo not drawn)	11	3	47	1	-2	99*

Source: PubChem BioAssay (several laboratories)
